Experimental data as given in ChEMBL document CHEMBL4689842, “EUbOPEN Chemogenomics Library wave 1” (2021).
Where “and” joins values, the source holds several entries; their conditions need not be identical. Equal entries are not always repeated.

Test system: HEK-293T
Experiment: Multiplex assay against HEK293T;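 for Population Tubulin-Different-Phenotype (%): share of the cells with healthy nuclei that show this phenotype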
Type: toxicity, cell-based
Conditions: human, 10 µM, compound concentration 10 uM
Outline: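 Live cells carried four stains from seeding: Hoechst33342, BioTracker Green Microtubule Cytoskeleton Dye, MitoTracker Red and Annexin V Alexa Fluor 680. They were imaged on a CQ1 microscope at 37°C and 5% CO2 after compound addition. Using CellPathfinder machine-learning gating, cells were split into Hoechst high-intensity objects or normal cells, normal cells into healthy, pyknosed or fragmented nuclei, and pyknosed cells into mitotic or apoptotic; tubulin, mitochondrial-mass and membrane-permeability phenotypes are per cents of healthy-nucleus cells.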

In the case of `O=C(NCCN1CCOCC1)c1ccc2c(c1)C(=O)c1ccc(Nc3ccc(F)c(NC(=O)c4ccccc4)c3)cc1CC2` [FS-694], the “Population Apoptotic (%)” value (12 h, replicate 1) is reported as 34%, the “Population Fragmented Nuclei (%)” value (12 h, replicate 1) is reported as 35% and 16% and the “Population Healthy Nuclei (%)” value (12 h, replicate 1) is reported as 29% and 54%. For the same molecule, the “Population Membrane Permeable-Phenotype (%)” value (12 h, replicate 1) was 32% and 21%, the “Population Mitochondria Different-Phenotype (%)” value (12 h, replicate 1) was 12% and 9% and the “Population Mitotic Cells (%)” value (12 h, replicate 1) was 65%. For the same molecule, the “Population Normal (%)” value (12 h, replicate 1) was 41% and 85%, the “Population Pyknosed Nuclei (%)” value (12 h, replicate 1) was 35% and 29% and the “Population Tubulin-Different-Phenotype (%)” value (12 h, replicate 1) was 30% and 33%. For the same molecule, the “Total Cell Count” value (12 h, replicate 1) was 1239 and 557, the “Population Apoptotic (%)” value (12 h, replicate 2) was 28% and 16% and the “Population Fragmented Nuclei (%)” value (12 h, replicate 2) was 3% and 4%. The “Population Healthy Nuclei (%)” value (12 h, replicate 2) was 69% and 85%, the “Population Membrane Permeable-Phenotype (%)” value (12 h, replicate 2) was 15% and 11% and the “Population Mitochondria Different-Phenotype (%)” value (12 h, replicate 2) was 47% and 23%. For the same molecule, the “Population Mitotic Cells (%)” value (12 h, replicate 2) was 71% and 83%, the “Population Normal (%)” value (12 h, replicate 2) was 76% and 96% and the “Population Pyknosed Nuclei (%)” value (12 h, replicate 2) was 26% and 9%. The “Population Tubulin-Different-Phenotype (%)” value (12 h, replicate 2) was 97% and 66%, the “Total Cell Count” value (12 h, replicate 2) was 1142 and 1356 and the “Population Apoptotic (%)” value (24 h, replicate 1) was 48% and 24%. The “Population Membrane Permeable-Phenotype (%)” value (24 h, replicate 1) was 31% and 22%, the “Population Mitochondria Different-Phenotype (%)” value (24 h, replicate 1) was 14% and 8% and the “Population Mitotic Cells (%)” value (24 h, replicate 1) was 51% and 75%. The “Population Normal (%)” value (24 h, replicate 1) was 43% and 89%, the “Population Pyknosed Nuclei (%)” value (24 h, replicate 1) was 34% and 16% and the “Population Tubulin-Different-Phenotype (%)” value (24 h, replicate 1) was 18% and 51%. For the same molecule, the “Total Cell Count” value (24 h, replicate 1) was 1331 and 564, the “Population Fragmented Nuclei (%)” value (24 h, replicate 2) was 5% and the “Population Healthy Nuclei (%)” value (24 h, replicate 2) was 85% and 58%. The “Population Mitotic Cells (%)” value (24 h, replicate 2) was 90% and 60%, the “Population Normal (%)” value (24 h, replicate 2) was 95% and 69% and the “Population Tubulin-Different-Phenotype (%)” value (24 h, replicate 2) was 70% and 96%. For the same molecule, the “Total Cell Count” value (24 h, replicate 2) was 1983 and 1283.
